Test results taken from publication PMC3902942 (Nucleic Acids Research, 2013).
pIC50, pKd: −log10 of the molar value.

How the values were obtained:
[1] = tested on: PU.1-λB complex (PU.1 ETS domain on immobilized λB site hairpin); assay: Biosensor-SPR PU.1-DNA complex inhibition; assay type: binding, murine
Summary of the method: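 Murine PU.1 ETS domain (residues 167–272), expressed in E. coli, on a Biacore T200 biosensor. 5′-Biotinylated λB-site hairpin DNA immobilised on CM4 chips. Protein injected at constant 100 nM to saturate DNA sites, with graded compound concentrations added to the protein solution. Loss of protein signal plotted against compound concentration. Transition midpoint taken as IC50.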

[2] = biological target: λB site DNA hairpin duplex; assay: Biosensor-SPR direct binding of compounds to immobilized λB site DNA hairpin; settings: read-out: KD for the λB site

Inhibition of PU.1 binding (in words) [1]	pKd [2]	Structure (SMILES)	pIC50 ([1]; read-out: IC50 of PU.1 binding inhibition)
does not inhibit PU.1 binding	6.28	N=C(N)c1ccc(-c2ccc(-c3ccc(C(=N)N)cc3)o2)cc1 [DB75, furamidine]	–
–	–	N=C(N)c1ccc(-c2ccc(-c3ccc(C(=N)N)cc3)[se]2)cc1 [DB1213]	~5.82
